TAAR1 ag: agonists of human TAAR1. Q96RJ0. CHO RD-HGA16 TAAR1, Fluo-8 calcium fluorescence; vehicle wells 0%, saturating PEA agonist 100%. activation, % at 3 µM. hit rate 0.99% among 360,000. AID 624467;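 active = activation above the mean activation of all test compounds in the run plus 3 SD, cut at about 38% in these data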
Target sequence (Q96RJ0 whole entry, looked up): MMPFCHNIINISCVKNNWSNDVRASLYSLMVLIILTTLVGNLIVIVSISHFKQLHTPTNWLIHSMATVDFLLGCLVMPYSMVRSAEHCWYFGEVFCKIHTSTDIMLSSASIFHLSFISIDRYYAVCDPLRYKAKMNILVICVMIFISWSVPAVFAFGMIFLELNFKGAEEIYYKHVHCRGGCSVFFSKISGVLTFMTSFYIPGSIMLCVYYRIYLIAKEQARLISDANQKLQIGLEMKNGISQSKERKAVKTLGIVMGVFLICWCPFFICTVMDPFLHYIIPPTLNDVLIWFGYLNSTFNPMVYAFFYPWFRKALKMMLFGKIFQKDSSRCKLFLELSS
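test system = CHO RD-HGA16 cells carrying human TAAR1 plus Gα16 | schedule = 17-24 h seeding, 75 min 37 °C dye, 30 min RT | compound dosing = 3 µM single concentration | control set = DMSO and PEA EC100 | replicates = n 1 | signal = Fluo-8 fluorescence, 5 s baseline then 140 s kinetic read | measure = percent activation vs PEA EC100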
OX1R antag-1: blocks the human orexin 1 receptor; O43613; OX1R-expressing cells, FRET antagonist read-out; inhibition, % at 6.6 µM; hit rate 1.8% among 330,000; AID 485270; in the data active = inhibition mostly above about 38%, no sharp cut-off; inactive = mostly below about 40%;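 also: 0% = agonist challenge alone and 100% = reference antagonist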
Target sequence (O43613 whole entry, looked up): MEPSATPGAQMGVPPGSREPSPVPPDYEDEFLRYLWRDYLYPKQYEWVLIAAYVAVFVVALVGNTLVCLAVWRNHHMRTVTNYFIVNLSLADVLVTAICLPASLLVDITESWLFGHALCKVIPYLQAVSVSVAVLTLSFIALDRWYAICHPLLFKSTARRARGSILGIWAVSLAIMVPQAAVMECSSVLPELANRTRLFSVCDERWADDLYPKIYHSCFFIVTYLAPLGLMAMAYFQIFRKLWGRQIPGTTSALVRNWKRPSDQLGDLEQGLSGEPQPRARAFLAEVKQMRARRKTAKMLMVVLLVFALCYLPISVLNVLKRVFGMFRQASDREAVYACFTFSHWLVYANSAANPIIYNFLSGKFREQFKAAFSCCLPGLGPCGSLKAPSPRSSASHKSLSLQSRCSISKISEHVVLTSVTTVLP
OX1R antag-2: blocks the human orexin 1 receptor; CHO/OX1R cells, Fluo-8 calcium fluorescence, orexin A; hit rate 0.43% among 330,000; O43613; inhibition, % at 5 µM;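 active = inhibition above its plate's threshold, mean inhibition of all tested compounds on the plate plus 3 SD, cut at about 37% in these data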;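 also: 0% = orexin A challenge wells and 100% = SB-334867-A antagonist wells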
CHO parental Ca: counter-screen for OX1R antagonists: effect in parental CHO cells; hit rate 0.63% among 330,000; parental CHO-K1, ATP-induced calcium, Fluo-8 fluorescence; AID 463079; inhibition, % at 5.6 µM;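 active = inhibition above that plate's mean sample inhibition plus 3 SD, cut at about 26% in these data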;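 also: 0% = ATP-challenged DMSO wells and 100% = DMSO wells without ATP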
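material = parental CHO cells | also added = ATP as calcium-mobilizing challenge | dosing = single point at 5.6 µM | detection = intracellular calcium via Fluo-8 no-wash fluorescent dye | read-out = % inhibition | benchmarks = low control ATP plus DMSO, high control DMSO only | repeats = one well per compound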
TAAR1 antagonist: antagonists of human TAAR1; CHO RD-HGA16 TAAR1, Fluo-8 calcium fluorescence, antagonist; inhibition, % at 3 µM; hit rate 1.5% among 360,000; AID 624466;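 active = inhibition above a per-plate cutoff, the mean inhibition of test compounds on that plate plus 3 SD, cut at about 49% in these data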;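 also: 0% = DMSO plus EC80 beta-PEA response and 100% = DMSO alone without agonist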
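Assay system: CHO-derived RD-HGA16 cells stably expressing human TAAR1 plus Gα16. Timing: 140 s kinetic read after compound, 140 s after agonist. Technique: kinetic Fluo-8 calcium fluorescence measurement. Measure: % inhibition of agonist calcium response.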
GalR3 antagonist: antagonists of human GalR3; hit rate 0.44% among 360,000; inhibition, % at 3 µM; O60755; HEK293 GalR3-CNG cAMP membrane potential fluorescence; galR3 body fused to GalR1 C-terminus;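 active = inhibition above the screen-wide average plus 3 SD, cut at about 13% in these data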;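 also: forskolin and galanin both at EC90 stimulate the cells; cAMP rise reported by CNG channel membrane potential dye signal; 0% = forskolin plus galanin with DMSO and 100% = forskolin alone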
TAAR1 ag conf: confirmation of human TAAR1 agonists. hit rate 82% among 2,400. activation, % at 3 µM. shares compounds with TAAR1 ag. CHO RD-HGA16 TAAR1, Fluo-8 calcium fluorescence; scaled: DMSO 0%, maximal phenethylamine 100%. AID 651783;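 active = activation above a cutoff set at the run's mean compound activation plus 3 SD, cut at about 39% in these data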
Ga16 nonsel ag: nonselective agonist in parental cells, TAAR1 agonist counter-screen; hit rate 50% among 2,400; activation, % at 3 µM; CHO-Ga16 parental, Fluo-8 calcium fluorescence; normalized to maximal ATP response, DMSO zero; AID 651787; shares compounds with TAAR1 ag;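 active = activation above the run cutoff, the mean activation over all tested wells plus 3 SD, cut at about 12% in these data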;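 also: 0% = DMSO wells and 100% = maximal ATP response on the peak over basal ratio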
TAAR1 desens: human TAAR1 agonist that also desensitizes the receptor; shares compounds with TAAR1 ag; inhibition, % at 3 µM; CHO RD-HGA16 hTAAR1, Fluo-8 calcium, beta-PEA response inhibition; hit rate 46% among 2,400;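 active = inhibition above the run cutoff, the mean inhibition of all test compounds plus 3 SD, cut at about 49% in these data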;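 also: beta-PEA stimulus applied at its EC80; loss of beta-PEA calcium signal after compound pretreatment read as receptor desensitization; 0% = DMSO with beta-PEA at EC80 and 100% = DMSO alone without agonist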
Ga16 nonsel ant: counter-screen for TAAR1 agonists: nonselective Ga16 antagonists. shares compounds with TAAR1 ag. CHO-Ga16 ATP-induced calcium, Fluo-8 fluorescence. inhibition, % at 3 µM. hit rate 39% among 2,400;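 active = inhibition above the plate's mean compound inhibition plus 3 SD, computed per plate, cut at about 22% in these data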;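 also: 0% = EC80 ATP with DMSO and 100% = DMSO wells without ATP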
Starred values were filed as active, the others as inactive; · = no result shown. The list is not random: actives were taken first. Their share in the collection is about 4.3%.

SMILES | TAAR1 ag | OX1R antag-1 | OX1R antag-2 | CHO parental Ca | TAAR1 antagonist | GalR3 antagonist | TAAR1 ag conf | Ga16 nonsel ag | TAAR1 desens | Ga16 nonsel ant
Cc1ccn(CCNC(=O)C2CCC(=O)N(CCc3ccc(Cl)cc3)C2)n1 (configuration not stated) | 2 | 13 | -7 | -4 | -12 | -4 | · | · | · | ·
CC(=O)COc1c(-c2ccco2)oc2ccccc2c1=O | 1 | · | · | · | -16 | -11 | · | · | · | ·
CC(C)(C)c1ccc(C2(C)NC(=O)N(CC(=O)NCc3cccs3)C2=O)cc1 (configuration not stated) | 5 | 11 | -13 | -16 | -22 | -7 | · | · | · | ·
COc1cc(NC(=S)N2CCc3ccccc3C2)cc(OC)c1 | 49* | 12 | -6 | -13 | 7 | -4 | 62* | 1 | 22 | 9
NC(N)=N/N=C/c1ccc(Br)cc1 | 58* | 1 | -9 | 8 | 9 | -7 | 80* | 10 | 43 | 2
CCN(CC)CC(=O)NCc1cc(-c2ccc(OC)cc2)no1 | 2 | 8 | 2 | -15 | -8 | -3 | · | · | · | ·
O=C(O)CCCN1C(=O)/C(=C/c2ccc(-c3nc4ccccc4s3)o2)SC1=S | 72* | 2 | 1 | -5 | 82* | 1 | 55* | 39* | 84* | 67*
Cc1ccc(S(=O)(=O)c2nc(-c3ccc(F)cc3)oc2N2CCOCC2)cc1 | 10 | 9 | -25 | -19 | -8 | -6 | · | · | · | ·
Cc1ccc(CNC(=O)c2ccc(N3CCC4(CC3)CC(c3ccccc3)=NO4)c(NC(=O)c3ccc(Br)cc3)c2)cc1 | 0 | 15 | -20 | -16 | 1 | -6 | · | · | · | ·
Cc1ccccc1N1CCN(CCC(=O)Nc2ccc(F)cc2)CC1 | 3 | 6 | -12 | -17 | -10 | -12 | · | · | · | ·
NC(=S)NN=C1CCSCC1 | 2 | · | · | · | -19 | -2 | · | · | · | ·
Cc1cc(C(=O)CN2C(=O)C(=O)N(Cc3ccco3)C2=O)c(C)n1CCc1ccc(F)cc1 | 48* | 20 | -6 | 4 | 7 | -8 | 88* | 9 | 43 | 12
COc1ccc(CC(=O)NC(=S)NNC(=O)COc2c(C)cccc2C)cc1 | 94* | 13 | -13 | -3 | 53* | 2 | 93* | 61* | 64* | 47*
Cc1ccc(SCC(=O)Nc2ccc(N3CCN(C)CC3)c(F)c2)c(C)c1 | 60* | 4 | -15 | -22 | 52* | -7 | 80* | 2 | 75* | 7
Cc1ccc(-c2cc(C(=O)NCc3cccs3)no2)cc1 | 4 | -2 | 1 | -2 | -1 | -2 | · | · | · | ·
CC(C)(C)C1=NN(c2ccc([N+](=O)[O-])cc2)C(c2ccccc2)C1 (configuration not stated) | 62* | 20 | 3 | -16 | 34 | -1 | 0 | 0 | 6 | 9
O=C(COC(=O)c1ccc(O)cc1)NCC1COc2ccccc2O1 (configuration not stated) | 6 | 1 | 3 | -12 | 15 | -6 | · | · | · | ·
Brc1ccc(C2=CC(c3cccs3)n3ncnc3N2)cc1 (configuration not stated) | 164* | 31 | 33 | 41* | 110* | -3 | 36 | 51* | 62* | 57*
CCOC(=O)[C@]12CCC=C1N(Cc1cccc3ccccc13)C(=O)[C@H](CC(=O)NCCc1ccccc1OC)C2 | 55* | · | · | · | 35 | -5 | 70* | 1 | 46 | 14
Oc1c(C(c2ccc(F)cc2)N2CCc3ccccc3C2)sc2ncnn12 (configuration not stated) | · | 7 | -14 | -16 | · | · | · | 7 | · | 13
Cc1ccc(Nc2cc(C)nc(N3CCOCC3)n2)cc1 | 42* | 19 | -20 | -15 | -6 | -1 | 35 | 1 | 19 | 6
CCOC(=O)Cc1csc(NC(=O)CN2CCN(c3ccccc3)CC2)n1 | -1 | -4 | -22 | -15 | -8 | -3 | · | · | · | ·
Cc1cc(/C=C2/SC(=O)NC2=O)c(C)n1-c1ccc(N2CCOCC2)cc1 | 54* | 16 | -14 | 5 | 28 | 3 | 60* | 38* | 30 | 24*
COc1ccc(CC(N)c2csc(Nc3cccc(OC)n3)n2)cc1 (configuration not stated) | 61* | · | · | · | 26 | 2 | 71* | 30* | 35 | 29*
COc1cc(/C=C2\C(=O)N(c3ccccc3)N=C2C)ccc1Oc1ccc([N+](=O)[O-])cc1[N+](=O)[O-] | 2 | 23 | 9 | 8 | -7 | 4 | · | · | · | ·
SMILES | TAAR1 ag | OX1R antag-1 | OX1R antag-2 | CHO parental Ca | TAAR1 antagonist | GalR3 antagonist | TAAR1 ag conf | Ga16 nonsel ag | TAAR1 desens | Ga16 nonsel ant
CC1(C)CC(=O)C(C(=O)/C=C/NCCc2ccccc2)C(=O)C1 | 87* | 8 | -35 | -7 | 92* | -1 | 109* | 3 | 93* | 0
COc1ccc(/C=N/NS(=O)(=O)c2ccc(F)cc2)cc1COc1cc(F)ccc1[N+](=O)[O-] | 2 | 24 | 10 | 23 | -4 | -4 | · | · | · | ·
O=C(NCCc1ccccc1)C(=O)NCC1OCCN1S(=O)(=O)c1ccc2c(c1)OCCO2 (configuration not stated) | 58* | 30 | 5 | -9 | 33 | -2 | 77* | 6 | 58* | 21
O=C(CN1CCc2ccccc2C1)c1cccs1 | 75* | 22 | -15 | -10 | 25 | -3 | 86* | 3 | 46 | -1
O=C(NN=C1CCCC1)c1ccc(O)cc1 | 6 | -5 | 2 | -3 | -6 | -9 | · | · | · | ·
COc1ccc(NC(=S)N2CCc3ccccc3C2)cc1OC | · | 3 | -6 | 9 | · | 1 | · | 7 | · | 4
Cc1cccc(NC(=O)C(=O)NCc2ccc3c(c2)OCO3)c1C | 56* | 19 | -18 | 15 | 36 | -3 | 10 | 1 | 1 | -1
O=S(=O)(c1ccc(Br)s1)N1CCN(CCOc2ccccc2)CC1 | 5 | 4 | -2 | -9 | 23 | -6 | · | · | · | ·
COc1cc(C[C@H](C)[C@H](C)Cc2ccc3c(c2)OCO3)ccc1O | · | 3 | -9 | 0 | · | · | · | · | · | ·

Screens: PubChem BioAssay, The Scripps Research Institute Molecular Screening Center
